Laboratory results from ChEMBL document CHEMBL4689842, “EUbOPEN Chemogenomics Library wave 1” (2021).

Legend:
Fibroblast = assay: Incucyte cell viability with human fibroblast; assay type: toxicity, cell-based; details: 10 µM, compound concentration 10 uM; also: filed as whole numbers so only -1 and 0 and 1 occur
HEK-293T = assay: Multiplex assay against HEK293T; assay type: toxicity, cell-based; details: human;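 as to Population Tubulin-Different-Phenotype (%): share of the cells with healthy nuclei that show this phenotype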
Procedure, shortened: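 Tubulin, mitochondrial-mass and membrane-permeability phenotypes are per cents of healthy-nucleus cells. Cells were gated by CellPathfinder machine learning into Hoechst high-intensity objects or normal cells, normal cells into healthy, pyknosed or fragmented nuclei, and pyknosed cells into mitotic or apoptotic. Before that, live cells stained at seeding with Hoechst33342, BioTracker Green Microtubule Cytoskeleton Dye, MitoTracker Red and Annexin V Alexa Fluor 680 were imaged on a CQ1 microscope at 37°C and 5% CO2 after compound addition.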

[1] = 12 h, 1 µM, compound concentration 1 uM, replicate 1
[2] = 12 h, 1 µM, compound concentration 1 uM, replicate 2
[3] = 12 h, 10 µM, compound concentration 10 uM, replicate 1
[4] = 12 h, 10 µM, compound concentration 10 uM, replicate 2
[5] = 24 h, 1 µM, compound concentration 1 uM, replicate 1
[6] = 24 h, 1 µM, compound concentration 1 uM, replicate 2
[7] = 24 h, 10 µM, compound concentration 10 uM, replicate 1
[8] = 24 h, 10 µM, compound concentration 10 uM, replicate 2

With `CC[C@H](Nc1ncnc2[nH]cnc12)c1nc2cccc(F)c2c(=O)n1-c1ccccc1` [IDELALISIB] the “Growth Rate” value (Fibroblast; 6 h, replicate number 1, timepoint 6 hours) was 0, the “Growth Rate” value (Fibroblast; 12 h, replicate number 1, timepoint 12 hours) was 0 and the “Growth Rate” value (Fibroblast; 18 h, replicate number 1, timepoint 18 hours) was 0. For the same compound, the “Growth Rate” value (Fibroblast; 18 h, replicate number 2, timepoint 18 hours) was 1, the “Growth Rate” value (Fibroblast; 24 h, replicate number 1, timepoint 24 hours) was 1 and the “Population Apoptotic (%)” value (HEK-293T; [1]) was 22%. For the same compound, the “Population Fragmented Nuclei (%)” value (HEK-293T; [1]) was 18%, the “Population Healthy Nuclei (%)” value (HEK-293T; [1]) was 46% and the “Population Hoechst High Intensity Objects (%)” value (HEK-293T; [1]) was 14%. The “Population Membrane Permeable-Phenotype (%)” value (HEK-293T; [1]) was 12%, the “Population Mitochondria Different-Phenotype (%)” value (HEK-293T; [1]) was 15% and the “Population Mitotic Cells (%)” value (HEK-293T; [1]) was 77%. The “Population Normal (%)” value (HEK-293T; [1]) was 85%, the “Population Pyknosed Nuclei (%)” value (HEK-293T; [1]) was 34% and the “Population Tubulin-Different-Phenotype (%)” value (HEK-293T; [1]) was 29%. The “Total Cell Count” value (HEK-293T; [1]) was 588, the “Population Apoptotic (%)” value (HEK-293T; [2]) was 10% and the “Population Fragmented Nuclei (%)” value (HEK-293T; [2]) was 5%. For the same compound, the “Population Healthy Nuclei (%)” value (HEK-293T; [2]) was 85%, the “Population Hoechst High Intensity Objects (%)” value (HEK-293T; [2]) was 3% and the “Population Membrane Permeable-Phenotype (%)” value (HEK-293T; [2]) was 11%. The “Population Mitochondria Different-Phenotype (%)” value (HEK-293T; [2]) was 18%, the “Population Mitotic Cells (%)” value (HEK-293T; [2]) was 89% and the “Population Normal (%)” value (HEK-293T; [2]) was 96%. For the same compound, the “Population Pyknosed Nuclei (%)” value (HEK-293T; [2]) was 9%, the “Population Tubulin-Different-Phenotype (%)” value (HEK-293T; [2]) was 64% and the “Total Cell Count” value (HEK-293T; [2]) was 1315. For the same compound, the “Population Apoptotic (%)” value (HEK-293T; [3]) was 18%, the “Population Fragmented Nuclei (%)” value (HEK-293T; [3]) was 15% and the “Population Healthy Nuclei (%)” value (HEK-293T; [3]) was 60%. For the same compound, the “Population Hoechst High Intensity Objects (%)” value (HEK-293T; [3]) was 9%, the “Population Membrane Permeable-Phenotype (%)” value (HEK-293T; [3]) was 4% and the “Population Mitochondria Different-Phenotype (%)” value (HEK-293T; [3]) was 3%. The “Population Mitotic Cells (%)” value (HEK-293T; [3]) was 81%, the “Population Normal (%)” value (HEK-293T; [3]) was 91% and the “Population Pyknosed Nuclei (%)” value (HEK-293T; [3]) was 23%. For the same compound, the “Population Tubulin-Different-Phenotype (%)” value (HEK-293T; [3]) was 2%, the “Total Cell Count” value (HEK-293T; [3]) was 500 and the “Population Apoptotic (%)” value (HEK-293T; [4]) was 8%. For the same compound, the “Population Fragmented Nuclei (%)” value (HEK-293T; [4]) was 8%, the “Population Healthy Nuclei (%)” value (HEK-293T; [4]) was 86% and the “Population Hoechst High Intensity Objects (%)” value (HEK-293T; [4]) was 2%. For the same compound, the “Population Membrane Permeable-Phenotype (%)” value (HEK-293T; [4]) was 1%, the “Population Mitochondria Different-Phenotype (%)” value (HEK-293T; [4]) was 10% and the “Population Mitotic Cells (%)” value (HEK-293T; [4]) was 91%. The “Population Normal (%)” value (HEK-293T; [4]) was 97%, the “Population Pyknosed Nuclei (%)” value (HEK-293T; [4]) was 5% and the “Population Tubulin-Different-Phenotype (%)” value (HEK-293T; [4]) was 7%. The “Total Cell Count” value (HEK-293T; [4]) was 1603, the “Population Apoptotic (%)” value (HEK-293T; [5]) was 17% and the “Population Fragmented Nuclei (%)” value (HEK-293T; [5]) was 14%. The “Population Healthy Nuclei (%)” value (HEK-293T; [5]) was 67%, the “Population Hoechst High Intensity Objects (%)” value (HEK-293T; [5]) was 10% and the “Population Membrane Permeable-Phenotype (%)” value (HEK-293T; [5]) was 16%. The “Population Mitochondria Different-Phenotype (%)” value (HEK-293T; [5]) was 12%, the “Population Mitotic Cells (%)” value (HEK-293T; [5]) was 82% and the “Population Normal (%)” value (HEK-293T; [5]) was 89%. For the same compound, the “Population Pyknosed Nuclei (%)” value (HEK-293T; [5]) was 18%, the “Population Tubulin-Different-Phenotype (%)” value (HEK-293T; [5]) was 48% and the “Total Cell Count” value (HEK-293T; [5]) was 613. For the same compound, the “Population Apoptotic (%)” value (HEK-293T; [6]) was 8%, the “Population Fragmented Nuclei (%)” value (HEK-293T; [6]) was 17% and the “Population Healthy Nuclei (%)” value (HEK-293T; [6]) was 77%. For the same compound, the “Population Hoechst High Intensity Objects (%)” value (HEK-293T; [6]) was 3%, the “Population Membrane Permeable-Phenotype (%)” value (HEK-293T; [6]) was 28% and the “Population Mitochondria Different-Phenotype (%)” value (HEK-293T; [6]) was 4%. For the same compound, the “Population Mitotic Cells (%)” value (HEK-293T; [6]) was 91%, the “Population Normal (%)” value (HEK-293T; [6]) was 96% and the “Population Pyknosed Nuclei (%)” value (HEK-293T; [6]) was 4%. The “Population Tubulin-Different-Phenotype (%)” value (HEK-293T; [6]) was 68%, the “Total Cell Count” value (HEK-293T; [6]) was 2065 and the “Population Apoptotic (%)” value (HEK-293T; [7]) was 18%. For the same compound, the “Population Fragmented Nuclei (%)” value (HEK-293T; [7]) was 11%, the “Population Healthy Nuclei (%)” value (HEK-293T; [7]) was 77% and the “Population Hoechst High Intensity Objects (%)” value (HEK-293T; [7]) was 5%. For the same compound, the “Population Membrane Permeable-Phenotype (%)” value (HEK-293T; [7]) was 8%, the “Population Mitochondria Different-Phenotype (%)” value (HEK-293T; [7]) was 4% and the “Population Mitotic Cells (%)” value (HEK-293T; [7]) was 81%. The “Population Normal (%)” value (HEK-293T; [7]) was 94%, the “Population Pyknosed Nuclei (%)” value (HEK-293T; [7]) was 10% and the “Population Tubulin-Different-Phenotype (%)” value (HEK-293T; [7]) was 7%. The “Total Cell Count” value (HEK-293T; [7]) was 587, the “Population Apoptotic (%)” value (HEK-293T; [8]) was 3% and the “Population Fragmented Nuclei (%)” value (HEK-293T; [8]) was 29%. The “Population Healthy Nuclei (%)” value (HEK-293T; [8]) was 68%, the “Population Hoechst High Intensity Objects (%)” value (HEK-293T; [8]) was 3% and the “Population Membrane Permeable-Phenotype (%)” value (HEK-293T; [8]) was 5%. For the same compound, the “Population Mitochondria Different-Phenotype (%)” value (HEK-293T; [8]) was 1%, the “Population Mitotic Cells (%)” value (HEK-293T; [8]) was 96% and the “Population Normal (%)” value (HEK-293T; [8]) was 96%. The “Population Pyknosed Nuclei (%)” value (HEK-293T; [8]) was 2% and the “Total Cell Count” value (HEK-293T; [8]) was 2772.
